# MrgX1 PAM = human MrgX1 positive allosteric modulation, primary screen. actives 0.63% (n = 310,000). MrgX1-HEK293, Fluo-4 calcium flux, FDSS; active compounds read high. B-score at 10 µM. Q96LB2;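 active means plate-corrected calcium response at least 3 library SD above typical, normal starting fluorescence, not activating the receptor alone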;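 further: compound read alongside a low EC10 to EC30 dose of BAM8-22 agonist; peak minus trough fluorescence over baseline measured at the second addition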
# Target sequence (Q96LB2 whole entry, looked up): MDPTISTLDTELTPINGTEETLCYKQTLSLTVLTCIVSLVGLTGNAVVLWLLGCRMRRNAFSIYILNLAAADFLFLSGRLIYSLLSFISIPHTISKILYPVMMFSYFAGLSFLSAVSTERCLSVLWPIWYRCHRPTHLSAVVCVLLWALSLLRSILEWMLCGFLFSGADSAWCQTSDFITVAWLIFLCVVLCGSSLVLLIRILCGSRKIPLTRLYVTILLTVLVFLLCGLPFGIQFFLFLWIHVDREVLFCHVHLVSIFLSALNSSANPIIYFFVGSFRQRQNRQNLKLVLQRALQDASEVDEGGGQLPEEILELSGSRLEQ
# RGS4 block = human RGS4 inhibition; P49798; actives 0.45% (n = 310,000); HEK293 M3R/RGS4 inducible, Fluo-4 calcium flux; active compounds read high; triggered by carbachol at its EC20; B-score at 10 µM;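 active means B-score, a plate-corrected calcium signal, over three deviations above library mean, with baseline fluorescence within five deviations of library mean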;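 further: RGS4 expression induced by doxycycline in cells with stable M3 receptor; B-score is computed from the integrated fluorescence ratio over baseline after carbachol; higher B-score means a larger calcium signal and so more RGS4 inhibition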
# Target sequence (P49798 whole entry, looked up): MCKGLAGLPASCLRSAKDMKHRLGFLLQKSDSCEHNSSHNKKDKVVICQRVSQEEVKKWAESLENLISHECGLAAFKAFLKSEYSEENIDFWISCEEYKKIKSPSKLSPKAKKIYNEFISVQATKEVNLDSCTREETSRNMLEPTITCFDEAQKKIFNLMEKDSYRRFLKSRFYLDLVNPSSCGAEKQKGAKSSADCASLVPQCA
# RGS4 act = RGS4 potentiation or activation. HEK293 M3R/inducible RGS4, carbachol calcium flux Fluo4; active compounds read low. B-score at 10 µM. actives 0.92% (n = 310,000);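 active means B-score of the integrated calcium signal more than 4 SD below the library mean, with starting fluorescence not abnormally high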;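 further: negative B-score means reduced calcium response which marks RGS4 activation or potentiation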
#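 Material: M3R-expressing HEK293 line, RGS4 induced by doxycycline | Schedule: Overnight RGS4 induction, 30 min dye load 37 °C, 20 min compound RT | Measured by: Fluo4 fluorescence kinetic imaging of calcium | Read-out: Integrated calcium ratio converted to B score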
# MrgX1 antag = human MrgX1 receptor antagonism, primary screen; Q96LB2; MRGX1-HEK293 calcium flux, Fluo-4, BAM8-22 antagonism; active compounds read low; B-score at 10 µM; actives 1.3% (n = 310,000);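 active means calcium-response B-score plate-corrected more than 3 library SD below zero, starting fluorescence within 5 deviations, no agonist response on first addition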;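 further: peak minus trough fluorescence over baseline after final BAM8-22 challenge near maximal dose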
# MrgX1 ag = activates human MrgX1 receptor signaling; Q96LB2; MrgX1-HEK293 cells, Fluo-4 calcium fluorescence, agonist mode; active compounds read high; B-score at 10 µM; actives 0.44% (n = 310,000);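 active means calcium response B-score plate-corrected fluorescence ratio at least 3 library SD, with starting fluorescence B-score inside 5 SD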
#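 Assay system: stable human MrgX1 HEK293 cell line. Quantity: 15,000 cells per well. Schedule: cells plated overnight, dye loaded 0.5 h 37 °C, 0.5 h room temperature. Detection: Fluo-4 NW calcium-flux fluorescence, kinetic read. Read-out basis: peak-minus-minimum fluorescence over baseline, converted to B scores. Control set: positive and negative control wells on each plate.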
# MrgX1 ant reconf = reconfirmed antagonist of human MrgX1 receptor signaling; shares compounds with MrgX1 antag; MrgX1-HEK293, BAM8-22 calcium flux, Fluo-4; active compounds read low; remaining BAM8-22 calcium response % of control (active compounds read low), % at 10 µM; actives 19% (n = 2,300);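 active means remaining agonist calcium response no higher than 100% minus 3 SD of agonist-only control wells, with starting fluorescence near control levels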;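 further: agonist BAM8-22 given at a near maximal EC90 to ECmax level; peak minus minimum fluorescence divided by baseline after agonist addition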
# HEK293 Ca flux = counter-screen for MrgX1 antagonists: effect in parental HEK293 cells; actives 2% (n = 4,000); fluorescence ratio F(max-min)/F0 at 10 µM; AID 624111; shares compounds with MrgX1 antag; Fluo-4 calcium fluorescence, FDSS;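 active means duplicate-averaged calcium fluorescence ratio at least three times the standard deviation of buffer wells, a nonspecific response in parental cells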
# HEK293 Ca counter = activity in parental HEK293 cells without MrgX1; shares compounds with MrgX1 antag; parental HEK293 calcium flux, Fluo-4 fluorescence ratio; active compounds read high; fluorescence ratio F(max-min)/F0 at 10 µM; actives 0.4% (n = 4,000);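 active means calcium fluorescence ratio, averaged over duplicates, at least 3 SD of the buffer-well ratio, meaning a nonspecific response in receptor-free cells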;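 further: untransfected parental HEK293 lacking MrgX1 used as counterscreen for MrgX1 allosteric activators; fluorescence change taken during the second addition on a kinetic imager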
# HEK293 Ca cntr2 = MrgX1 activator counter-screen hit in parental HEK293 cells. shares compounds with MrgX1 antag. Fluo-4 calcium fluorescence (FDSS); active compounds read high. fluorescence ratio F(max-min)/F0 at 10 µM. actives 8.7% (n = 4,000);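 active means calcium fluorescence ratio at least three times the spread of buffer wells, meaning a non-specific response in parental cells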
# An asterisk follows results filed as active; i = inactive; · = no result shown. Shown are actives, neighbours in structure and some others; about 3.5% of the full set was active somewhere.
SMILES,MrgX1 PAM,RGS4 block,RGS4 act,MrgX1 antag,MrgX1 ag,MrgX1 ant reconf,HEK293 Ca flux,HEK293 Ca counter,HEK293 Ca cntr2
Cc1ccc(S(=O)(=O)N[C@H](C(=O)N2CCC(C(=O)N3CCC[C@H]3C(=O)O)CC2)C(C)C)cc1,·,i,i,·,·,·,·,·,·
O=c1[nH]c(Cc2cccc(C(F)(F)F)c2)nc2ccccc12,i,i,i,i,i,·,·,·,·
OC(CCN1CCCCC1)(c1ccccc1)c1ccccc1,i,i,i,-7.15*,i,i,i,i,i
Cc1ccc(Cn2ccsc2=NC(=O)COC(=O)c2ccc(O)cc2O)cc1,i,i,i,-7.74*,i,i,i,i,i
Cc1cccc(CCNC(=O)CCc2nnc(CCc3ccccc3)o2)n1,i,i,i,i,i,·,·,·,·
O=C(Cc1ccccc1)N[C@@H](Cc1ccc(O)cc1)C(=O)O,·,i,i,·,·,·,·,·,·
Cc1ccc(CCNC(=O)CCS(=O)(=O)c2ccc(Br)cc2)cc1,i,i,i,-8.11*,i,i,i,i,i
CCc1nc2ccc(C(=O)NCc3ccccc3)cc2nc1CC,i,i,i,-8.32*,i,i,i,i,i
CCOC(=O)N/C(N)=N/c1nc2ccccc2s1,i,i,i,-7.65*,i,i,i,i,i
O=C(NCC(=O)N1CC(O)CC1C(=O)N1CCCC1C(=O)OCc1ccccc1)OCc1ccccc1 (stereo unspecified),i,i,i,i,i,·,·,·,·
O=C(Nc1ccccc1F)C(=O)c1cn(CC(=O)N2CCCCC2)c2ccccc12,i,i,i,-5.03*,i,i,i,i,i
COc1ccc(N(C(=O)c2ccccc2)S(=O)(=O)c2cccs2)cc1,i,i,i,i,i,·,·,·,·
CC1CCN(CC(=O)Nc2ccc(S(=O)(=O)NC3CC3)cc2)CC1,i,i,i,i,i,·,·,·,·
Cc1ccc(S(=O)(=O)N(C)c2ccc(C(=O)Nc3ccc(C)cn3)cc2)cc1,i,i,i,i,i,·,·,·,·
COc1ccc(C(=O)NC(C)c2ccc(-n3ccnc3)cc2)c(OC)c1 (stereo unspecified),i,i,i,-10.2*,i,i,i,i,i
CC(=O)Nc1ccc(S(=O)(=O)N(C)CC(=O)OCC(=O)N(CC(C)C)C2CCS(=O)(=O)C2)cc1 (stereo unspecified),i,i,i,i,i,·,·,·,·
O=C(Nc1ccc(OC(F)(F)F)cc1)Oc1ccccc1N1CCCCC1,i,i,i,-5.41*,i,i,i,i,i
O=C(Nc1ccc(CN2CCOCC2)cc1)c1cc2ccccc2o1,i,i,i,i,i,·,·,·,·
O=C(NCCCN1CCOCC1)c1ccccc1N1C(=O)[C@@H]2Cc3c([nH]c4ccccc34)C(c3ccc(F)cc3)N2C1=O (stereo partly specified),i,i,i,i,i,·,·,·,·
CC(C)(Cc1cc(CC(C)(C)C(=O)O)cc(C(C)(C)C)c1)C(=O)O,i,i,i,-7.55*,i,i,i,i,i
COc1ccccc1N=Cc1c(C)c(C#N)c2[nH]c3ccccc3n2c1=O,i,i,i,-6.21*,i,i,i,i,i
Cc1ccc(-c2cc(C(F)F)n3ncc(C(=O)N4CCc5ccccc54)c3n2)cc1,i,i,i,i,i,·,·,·,·
CCc1cc(=O)[nH]c(SCc2ccc(C)cc2)n1,i,i,i,-4.69*,i,i,i,i,i
CCOC(=O)c1ccc(NC(=O)CCNS(=O)(=O)c2cccs2)cc1,i,i,i,-5.39*,i,i,i,i,i
COc1ccc(C(=O)CC(=O)c2ccccc2)cc1,i,i,i,i,i,·,·,·,·
SMILES,MrgX1 PAM,RGS4 block,RGS4 act,MrgX1 antag,MrgX1 ag,MrgX1 ant reconf,HEK293 Ca flux,HEK293 Ca counter,HEK293 Ca cntr2
CS(=O)(=O)N1CCC2(CC1)OCCN2S(=O)(=O)c1ccccc1,i,i,i,-6.89*,i,i,i,i,i
O=C1CC(N2CCC(O)(c3ccc(Br)cc3)CC2)C(=O)N1c1ccc(Cl)cc1 (stereo unspecified),i,i,i,-6.54*,i,i,i,i,i
Cc1ccc2[nH]c3c(c2c1)CCc1cn[nH]c1-3,i,i,i,-4.87*,i,i,i,i,i
Cc1ccc(OCC(=O)N/N=C2/SCC(=O)N2Cc2ccccc2)cc1,i,i,i,-21.3*,i,i,i,i,i
CCOC(=O)c1cc(C#N)c(C)nc1N(CC)CC,i,i,i,i,i,·,·,·,·
COc1cccc(NC2=C(NCCO)C(=O)c3ccccc3C2=O)c1,i,i,i,i,i,·,·,·,·
CCOC(=O)C1(Cc2ccccc2)CCN(Cc2cnn(-c3ccccc3)c2)CC1,i,i,i,-6.02*,i,73.0%*,i,i,i
CCOC(=O)N1CCC(NC(=O)CC2C(=O)NCCN2Cc2cccc(F)c2F)CC1 (stereo unspecified),i,i,i,i,i,·,·,·,·
C=CCOc1c(Cl)cc(C(=S)N2CCCC2)cc1OCC,i,i,i,-6.92*,i,i,i,i,i
O=C(NCC1CCN(C(=O)c2c(F)c(F)c(F)c(F)c2F)CC1)c1c(F)c(F)c(F)c(F)c1F,i,i,i,i,i,·,·,·,·
COc1cccc(NS(=O)(=O)c2c(C)cc(C)cc2C)c1,i,i,i,-5.16*,i,i,i,i,i
CCOC(=O)C1(Cc2ccccc2)CCCN(CCO)C1 (stereo unspecified),i,i,i,-5*,i,i,i,i,i
Cc1nc2nc(C)c(CCC(=O)N3CCOCC3)c(C)n2n1,i,i,i,-5.34*,i,i,i,i,67.8*

# Screening data (PubChem BioAssay)
